Reference: ChEMBL document CHEMBL1131482 (J Med Chem, 1998)
The source made the active and inactive calls.

Experiments:
Mus musculus [1] = assay: Licking latency was measured after 15 min treatment (at dose=10 mg/kg) by using mouse hot plate test; type: functional
Procedure, shortened: (§1)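 Male Swiss-Webster mice (22-28 g), 23 ± 1 °C, 12-h light/dark cycle, food and water ad libitum. Hot plate at 52.5 ± 0.1 °C with licking latency as read-out and 45 s cutoff. Mice with pre-drug latency below 12 or over 18 s were rejected. Compounds given sc, 5-12 mice per test. Significance was assessed by Dunnett's two-tailed test, P < 0.05.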

Mus musculus [2] = species: Mus musculus; assay: Analgesic efficacy is expressed as percentage of that morphine, done on mouse.; type: functional
Mus musculus [3] = assay: Licking latency was measured after 15 min treatment (at dose=25 mg/kg) by using mouse hot plate test (*P<0.01); type: functional; procedure, shortened: as §1
Mus musculus [4] = assay: Licking latency was measured after 30 min treatment (at dose=25 mg/kg) by using mouse hot plate test (*P<0.01); type: functional; procedure, shortened: as §1
Mus musculus [5] = assay: Licking latency was measured after 15 min treatment (at dose=15 mg/kg) by using mouse hot plate test (*P<0.01); type: functional; procedure, shortened: as §1
Mus musculus [6] = assay: MAD: minimal dose able to induce a statistically significant increase of the pain threshold, done on mouse; sc; type: functional
Procedure, shortened: (§2)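 Mouse hot plate test (52.5 ± 0.1 °C, 45 s cutoff) after sc dosing, in male Swiss-Webster mice. The value is the lowest dose giving a statistically significant rise in pain threshold. Dunnett's two-tailed test compared treated mice at maximum reaction time with pretest time, P < 0.05.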

Mus musculus [7] = assay: Licking latency was measured after 30 min treatment (at dose=10 mg/kg) by using mouse hot plate test; type: functional; procedure, shortened: as §1
Mus musculus [8] = assay: Licking latency was measured after 45 min treatment (at dose=10 mg/kg) by using mouse hot plate test; type: functional; procedure, shortened: as §1
Mus musculus [9] = assay: Licking latency was measured after 45 min treatment (at dose=25 mg/kg) by using mouse hot plate test (*P<0.01); type: functional; procedure, shortened: as §1
Mus musculus [10] = assay: Licking latency was measured before treatment (at dose=10 mg/kg) by using mouse hot plate test; type: functional; procedure, shortened: as §1
Mus musculus [11] = assay: Licking latency was measured before treatment (at dose=25 mg/kg) by using mouse hot plate test; type: functional; procedure, shortened: as §1
Mus musculus [12] = assay: Licking latency was measured after 30 min treatment (at dose=15 mg/kg) by using mouse hot plate test (*P<0.01); type: functional; procedure, shortened: as §1
Mus musculus [13] = species: Mus musculus; assay: Analgesic efficacy is expressed as percentage of that epibatidine, done on mouse.; type: functional
Mus musculus [14] = assay: MNTD:Maximal nontoxic dose of the compound, done on mouse; sc; type: functional
Procedure, shortened: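 Male Swiss-Webster mice dosed sc. The value is the highest dose causing no visible behavioural change (tremors, convulsions, hypomotility etc.), so that treated mice could not be told apart from untreated ones. Behaviour was scored by the Irwin method in groups of at least 10 animals.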

Mus musculus [15] = assay: Licking latency was measured before treatment (at dose=15 mg/kg) by using mouse hot plate test; type: functional; procedure, shortened: as §1
Mus musculus [16] = assay: Licking latency was measured after 45 min treatment (at dose=15 mg/kg) by using mouse hot plate test (*P<0.01); type: functional; procedure, shortened: as §1
Mus musculus [17] = assay: Licking latency was measured before treatment (at dose=50 mg/kg) by using mouse hot plate test; type: functional
Procedure, shortened: (§3)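 Male Swiss-Webster mice (22-28 g), 23 ± 1 °C, 12-h light/dark cycle. Hot plate at 52.5 ± 0.1 °C. Mice with pre-drug licking latency below 12 s or over 18 s were rejected. Cutoff 45 s. Compound given sc; latency read before dosing and at 15, 30 and 45 min. 5-12 mice per test.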

Mus musculus [18] = assay: Licking latency was measured after 15 min treatment (at dose=50 mg/kg) by using mouse hot plate test; type: functional; procedure, shortened: as §1
Mus musculus [19] = assay: MAD: minimal dose able to induce a statistically significant increase of the pain threshold, done on mouse; sc; IA = inactive; type: functional, organism-based; procedure, shortened: as §2
Mus musculus [20] = assay: Licking latency was measured after 45 min treatment (at dose=50 mg/kg) by using mouse hot plate test; type: functional; procedure, shortened: as §1
Mus musculus [21] = assay: Licking latency was measured after 30 min treatment (at dose=50 mg/kg) by using mouse hot plate test; type: functional; procedure, shortened: as §1
Mus musculus [22] = assay: Licking latency was measured after 30 min treatment (at dose=5 mg/kg) by using mouse hot plate test; type: functional; procedure, shortened: as §1
Mus musculus [23] = assay: 15.5 Licking latency was measured after 15 min treatment (at dose=5 mg/kg) by using mouse hot plate test; type: functional; procedure, shortened: as §1
Mus musculus [24] = assay: Licking latency was measured after 45 min treatment (at dose=5 mg/kg) by using mouse hot plate test; type: functional; procedure, shortened: as §1
Mus musculus [25] = assay: Licking latency was measured before treatment (at dose=5 mg/kg) by using mouse hot plate test; type: functional; procedure, shortened: as §3
Mus musculus [26] = assay: Licking latency was measured before treatment (at dose=20 mg/kg) by using mouse hot plate test; type: functional; procedure, shortened: as §1
Mus musculus [27] = assay: MAD: minimal dose able to induce a statistically significant increase of the pain threshold, done on mouse; sc; IA= inactive; type: functional, organism-based; procedure, shortened: as §2
Mus musculus [28] = assay: Licking latency was measured after 45 min treatment (at dose=40 mg/kg) by using mouse hot plate test; type: functional; procedure, shortened: as §1
Mus musculus [29] = assay: Licking latency was measured after 15 min treatment (at dose=20 mg/kg) by using mouse hot plate test; type: functional; procedure, shortened: as §1
Mus musculus [30] = assay: Licking latency was measured after 30 min treatment (at dose=40 mg/kg) by using mouse hot plate test; type: functional; procedure, shortened: as §1
Mus musculus [31] = assay: Licking latency was measured after 45 min treatment (at dose=20 mg/kg) by using mouse hot plate test; type: functional; procedure, shortened: as §1
Mus musculus [32] = assay: Licking latency was measured after 30 min treatment (at dose=20 mg/kg) by using mouse hot plate test; type: functional; procedure, shortened: as §1
Mus musculus [33] = assay: Licking latency was measured after 15 min treatment (at dose=40 mg/kg) by using mouse hot plate test; type: functional; procedure, shortened: as §1
Mus musculus [34] = assay: Licking latency was measured before treatment (at dose=40 mg/kg) by using mouse hot plate test; type: functional; procedure, shortened: as §3
Mus musculus [35] = assay: Licking latency was measured after 30 min treatment (at dose=25 mg/kg) by using mouse hot plate test; type: functional; procedure, shortened: as §1
Mus musculus [36] = assay: Licking latency was measured after 15 min treatment (at dose=5 mg/kg) by using mouse hot plate test; type: functional; procedure, shortened: as §1
Mus musculus [37] = assay: Licking latency was measured after 45 min treatment (at dose=25 mg/kg) by using mouse hot plate test; type: functional; procedure, shortened: as §1
Mus musculus [38] = assay: Licking latency was measured after 15 min treatment (at dose=25 mg/kg) by using mouse hot plate test; type: functional; procedure, shortened: as §1

Row | SMILES | Licking latency (Mus musculus [1]) | Analgesic efficacy compared to morphine (Mus musculus [2]) | MAD (Mus musculus [6]) | Licking latency (Mus musculus [7]) | Licking latency (Mus musculus [8]) | Licking latency (Mus musculus [10]) | Licking latency (Mus musculus [11]) | Analgesic efficacy compared to epibatidine (Mus musculus [13]) | MNTD (Mus musculus [14]) | Licking latency (Mus musculus [22]) | Licking latency (Mus musculus [24]) | Licking latency (Mus musculus [25]) | other results
1 | Clc1ccc(N2C3CCC2CNC3)nn1 | 17 s | 107% | 15 mg/kg | 15.4 s | 17.4 s | 12.2 s | 15 s | 130% | 30 mg/kg | – | – | – | Licking latency (Mus musculus [3]): 35.5 s; Licking latency (Mus musculus [4]): 34.8 s; Licking latency (Mus musculus [5]): 23.2 s; Licking latency (Mus musculus [9]): 26.4 s; Licking latency (Mus musculus [12]): 22.9 s; Licking latency (Mus musculus [15]): 15.3 s; Licking latency (Mus musculus [16]): 20.6 s
2 | CCC(=O)N1CC2CCC(C1)N2c1ccc(Cl)nn1 | 16 s | – | – | 16.7 s | 16.1 s | 15.8 s | – | – | >50 mg/kg | – | – | – | Licking latency (Mus musculus [17]): 14.6 s; Licking latency (Mus musculus [18]): 17 s; MAD (Mus musculus [19]): inactive; Licking latency (Mus musculus [20]): 14 s; Licking latency (Mus musculus [21]): 13 s
3 | CN1CC[C@]23c4c5ccc(O)c4O[C@H]2[C@@H](O)C=C[C@H]3[C@H]1C5 [MORPHINE] | – | 100% | 2 mg/kg | – | – | – | – | 122% | 20 mg/kg | – | – | – | –
4 | Clc1cncc(N2CC3CCC(C2)N3)n1 | 24.6 s | 57% | 5 mg/kg | 22.5 s | 22.3 s | 13.6 s | – | 70% | 15 mg/kg | 15.5 s | 15.7 s | 15.1 s | Licking latency (Mus musculus [23]): 19.7 s
5 | CCC(=O)N1C2CCC1CN(c1ccc(Cl)nn1)C2 | – | – | – | – | – | – | – | – | >60 mg/kg | – | – | – | Licking latency (Mus musculus [26]): 13.8 s; MAD (Mus musculus [27]): inactive; Licking latency (Mus musculus [28]): 18.4 s; Licking latency (Mus musculus [29]): 17.1 s; Licking latency (Mus musculus [30]): 16.4 s; Licking latency (Mus musculus [31]): 18 s; Licking latency (Mus musculus [32]): 15.6 s; Licking latency (Mus musculus [33]): 17 s; Licking latency (Mus musculus [34]): 14.5 s
6 | CSc1nc(Cl)cc(N2CC3CCC(C2)N3)n1 | – | 149% | 5 mg/kg | – | – | – | 15.1 s | 182% | 30 mg/kg | 20.5 s | 18.7 s | 14.7 s | Licking latency (Mus musculus [35]): 43.8 s; Licking latency (Mus musculus [36]): 20.3 s; Licking latency (Mus musculus [37]): 36.5 s; Licking latency (Mus musculus [38]): 40.8 s
7 | Clc1cccnc1N1CC2CCC(C1)N2 | – | 124% | 10 mg/kg | – | – | – | 15.3 s | 151% | 40 mg/kg | 20.3 s | 18.3 s | 13.7 s | Licking latency (Mus musculus [35]): 29.7 s; Licking latency (Mus musculus [36]): 21.3 s; Licking latency (Mus musculus [37]): 27.5 s; Licking latency (Mus musculus [38]): 39.2 s
